Results on eight molecules are retold here after ChEMBL document CHEMBL5143661, “Efficiency of bis-amidate phosphonate prodrugs” (Bioorg Med Chem Lett, 2022).

Where only a bound is given, the exact number is not on record here.

Data set [1] can be described thus: Stability of the compound in 50% plasma (unknown origin) in PBS assessed as parent compound remaining measured after 24 hrs. The data set is classed as ADME, cell-free. To be noted: unidentified. In outline:
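Compound incubated 24 h in 50% plasma diluted in phosphate-buffered saline; percent parent remaining determined (n=2).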

A short description of data set [2]: Stability of the compound in human K562 cell lysates in lysis buffer assessed as parent compound remaining measured after 4 hrs. The data set is classed as ADME, subcellular. As to conditions: k562, 4 h. In outline: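 Compound incubated 4 h in K562 cell extract, 5 mg/mL in lysis buffer; percent parent remaining determined (n=2).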
The nature of data set [3]: Induction of interferon gamma production in human Vgamma9Vdelta2 T cells pretreated with K562 cells followed by compound washout and cocultured with Vgamma9Vdelta2 T cells and measured after 15 mins by ELISA. The data set is classed as functional, cell-based. To be noted: Vgamma9Vdelta2 T cell. In outline:
(§1)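 K562 cells loaded with compound over a dose range for 15, 60 or 240 min, washed, then co-cultured with human Vγ9Vδ2 T cells.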
(ELISA stands for enzyme-linked immunosorbent assay.)

The nature of data set [4]: Induction of interferon gamma production in human Vgamma9Vdelta2 T cells pretreated with K562 cells followed by compound washout and cocultured with Vgamma9Vdelta2 T cells and measured after 60 mins by ELISA. The data set is classed as functional, cell-based. To be noted: Vgamma9Vdelta2 T cell. Summed up: as §1
The next data set has as its system K562. In words: Cytotoxicity against human K562 cells assessed as inhibition of cell growth incubated for 72 hrs. The data set is classed as functional, cell-based. To be noted: K562, 72 h.
The nature of data set [5]: Induction of interferon gamma production in human Vgamma9Vdelta2 T cells pretreated with K562 cells followed by compound washout and cocultured with Vgamma9Vdelta2 T cells and measured after 240 mins by ELISA. The data set is classed as functional, cell-based. As to conditions: Vgamma9Vdelta2 T cell. In outline:
as §1

A short description of data set [6]: Induction of Vgamma9Vdelta2 T cell proliferation in human peripheral blood. The data set is classed as functional, cell-based.

`CC(C)=CCCP(=O)(N[C@@H](C)C(=O)OC(C)C)N[C@@H](C)C(=O)OC(C)C`: the values for the Stability in data set [1] and in data set [2] were 90% and 79%, respectively.

As for `COC(=O)[C@@H](NP(=O)(CCC=C(C)C)N[C@H](C(=O)OC)C(C)C)C(C)C`, the Stability in data set [1] is 99%; in data set [2], 85%.

Turning to `COC(=O)[C@@H](NP(=O)(CC/C=C(\C)CO)N[C@H](C(=O)OC)C(C)C)C(C)C`, the concentration for a half-maximal effect (EC50) (commonly the concentration at which the effect is half-maximal) in data set [3] stood at 14000 nM; in data set [4] it was 5700 nM; in data set [5] it was 1900 nM; in data set [6], 30 nM. Also, the Stability in data set [1] is listed as 86%; in data set [2], 74%. Besides, the IC50 (usually the midpoint of a concentration-inhibition curve) in the data set on K562 is 10000 nM.

Take `C/C(=C\CCP(=O)(OCOC(=O)C(C)(C)C)OCOC(=O)C(C)(C)C)CO`: the 50% effective concentration (EC50) in data set [3] was determined as 43 nM; in data set [4] it was 30 nM; in data set [5] it was 24 nM. Besides, the half-maximal inhibitory concentration (IC50) with K562 is greater than 100000 nM. The Stability in data set [2] was 0%.

For `CCOC(=O)[C@H](C)NP(=O)(CCC=C(C)C)N[C@@H](C)C(=O)OCC`, the Stability is recorded as 70% in data set [1] and 31% in data set [2].

As for `CCOC(=O)CNP(=O)(CC/C=C(\C)CO)NCC(=O)OCC`, the EC50 in data set [3] is 23000 nM; in data set [4], 7200 nM; in data set [5], 1600 nM; in data set [6] it was 43 nM. The Stability was 82% in data set [1] and 57% in data set [2]. The IC50 in the data set on K562 was greater than 100000 nM.

For `CCOC(=O)CNP(=O)(CC/C=C(\C)CO)Oc1ccccc1` (racemic), the figures for the EC50 in data set [3], in data set [4] and in data set [5] were 1500 nM, 230 nM and 51 nM, respectively. Moreover, the IC50 with K562 was greater than 100000 nM. In data set [2], the Stability is listed as 86%.

Regarding `CCOC(=O)CNP(=O)(CCC=C(C)C)NCC(=O)OCC`, the Stability worked out at 82% in data set [1] and 86% in data set [2].
